From ChEMBL document CHEMBL1123757, “Selective thromboxane synthetase inhibitors and antihypertensive agents. New derivatives of 4-hydrazino-5H-pyridazino[4,5-b]indole, 4-hydrazinopyridazino[4,5-a]indole, and related compounds” (J Med Chem, 1987) come the findings set out here.

For orientation: inhibition means the percentage by which the read-out fell short of the control.

The subject of test [1] is Rattus norvegicus. The test can be described thus: Antihypertensive activity in spontaneously hypertensive rats (SHR) measured by percentage fall in arterial pressure (AP) at 25 mg/kg administered intraperitoneally at 3 h;No significance. It is filed as functional, organism-based. Also noted: dose 25 mg/kg. As to conditions: Artery. The gist of the method: (§1)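 Unanesthetized Okamoto-strain SHR, male and female, 8 weeks old, 300–350 g, systolic pressure ≥190 mmHg, heart rate 400–650 beats/min; five animals per dose. Given ip at 2.5 mL/kg, dissolved or suspended in normal saline or saline with 0.2% (carboxymethyl)cellulose and 1.0% Tween 80. Tail AP and CR recorded by mechanical transduction at set times; reported as percentage fall from control.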

The species named for test [2] is Homo sapiens. The test can be described thus: In vitro inhibition of platelet aggregation induced by […] (PRP incubated for 5 minutes at 37 degree C) at 10e-5 M;NS means no significance. It is filed as functional.
For test [3], the system named is Rattus norvegicus. The experiment in a line: Antihypertensive activity in spontaneously hypertensive rats (SHR) measured by percentage fall in cardiac rhythm (CR) at 25 mg/kg administered intraperitoneally at 5 h;No significance. The conditions noted are these: Heart. Type of test: functional, organism-based. Also on record: dose 25 mg/kg. In a few lines:
(§2)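 Conscious SHR (Okamoto strain), 8 weeks old, male and female, 300–350 g, systolic BP ≥190 mmHg, CR 400–650 beats/min. Given ip or po at 2.5 mL/kg in normal saline or saline with 0.2% (carboxymethyl)cellulose and 1.0% Tween 80. Tail AP and CR recorded by mechanical transduction at 1, 3, 5 and 24 h, five animals per dose. Effect expressed as % fall versus control.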

In test [4] the test system is Rattus norvegicus. The experiment in a line: Antihypertensive activity in spontaneously hypertensive rats (SHR) measured by percentage fall in cardiac rhythm (CR) at 25 mg/kg administered intraperitoneally at 1 h. Type of test: functional, Heart. The conditions noted are these: route intraperitoneal. In a few lines:
as §1

The species entered for test [5] is Homo sapiens. The test can be described thus: In vitro inhibition of platelet aggregation induced by AA (PRP incubated for 60 minutes at 37 degree C) at 10e-5 M;NS means no significance. Type of test: functional. The gist of the method: (§3)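 Human venous blood anticoagulated with 3.8% sodium citrate (1:9). PRP from centrifugation at 800 rpm for 10 min at room temperature. Count adjusted with PPP to […]. Compound in saline with 10% ethylene glycol is added to PRP and incubated at 37 °C before the agonist. Agonists: ADP 2×10^-5 M, AA 0.6 mM, PGH2 2.8 μM, adrenaline 0.6 μM. Born absorbance aggregometry; n = 5.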

Test [6] relates to Rattus norvegicus. The experiment in a line: Antihypertensive activity in spontaneously hypertensive rats (SHR) measured by percentage fall in arterial pressure (AP) at 25 mg/kg administered intraperitoneally at 24 h;No significance. It is filed as functional, organism-based. Also noted: dose 25 mg/kg. As to conditions: Artery. The gist of the method:
as §1

Test [7] concerns Rattus norvegicus. The test can be described thus: Antihypertensive activity in spontaneously hypertensive rats (SHR) measured by percentage fall in arterial pressure (AP) at 25 mg/kg administered intraperitoneally at 5 h;No significance. Type of test: functional, organism-based. Also on record: dose 25 mg/kg. The conditions noted are these: Artery. In a few lines: as §1
The species entered for test [8] is Homo sapiens. The experiment in a line: In vitro inhibition of platelet aggregation induced by ADP-II (PRP incubated for 60 minutes at 37 degree C) at 10e-5 M. Type of test: functional. As to conditions: 1 h. The gist of the method:
as §3

Test [9] is filed under the species Homo sapiens. The experiment in a line: In vitro inhibition of platelet aggregation induced by ADP-II (PRP incubated for 5 minutes at 37 degree C) at 10e-5 M;No significance. It is filed as functional. In a few lines:
as §3

Test [10] concerns Rattus norvegicus. The experiment in a line: Antihypertensive activity in spontaneously hypertensive rats (SHR) measured by percentage fall in arterial pressure (AP) at 25 mg/kg administered intraperitoneally at 1 h;No significance. It is filed as functional, organism-based. The conditions noted are these: Artery. Also on record: dose 25 mg/kg. The gist of the method: as §1
Test [11] deals with Rattus norvegicus. The experiment in a line: Antihypertensive activity in spontaneously hypertensive rats (SHR) measured by percentage fall in cardiac rhythm (CR) at 25 mg/kg administered intraperitoneally at 3 h;No significance. Type of test: functional, organism-based. Also noted: dose 25 mg/kg. The conditions noted are these: Heart. In a few lines: as §2
In test [12] the test system is Rattus norvegicus. The experiment in a line: Antihypertensive activity in spontaneously hypertensive rats (SHR) measured by percentage fall in cardiac rhythm (CR) at 25 mg/kg administered intraperitoneally at 24 h;No significance. It is filed as functional, organism-based. Also on record: dose 25 mg/kg. As to conditions: Heart. In a few lines:
as §1

The species entered for test [13] is Homo sapiens. The experiment in a line: In vitro inhibition of platelet aggregation induced by ADP-II (PRP incubated for 5 minutes at 37 degree C) at 10e-5 M. It is filed as functional. The gist of the method:
as §3

Test [14] concerns Rattus norvegicus. The test can be described thus: Antihypertensive activity in spontaneously hypertensive rats (SHR) measured by percentage fall in cardiac rhythm (CR) at 25 mg/kg administered intraperitoneally at 3 h. Type of test: functional, Heart. As to conditions: route intraperitoneal. The gist of the method: as §1
Test [15] is filed under the species Homo sapiens. The test can be described thus: In vitro inhibition of platelet aggregation induced by AA (PRP incubated for 60 minutes at 37 degree C) at 5e-6 M;No significance. Type of test: functional. In a few lines:
as §3

Test [16] relates to Rattus norvegicus. The test can be described thus: Antihypertensive activity in spontaneously hypertensive rats (SHR) measured by percentage fall in cardiac rhythm (CR) at 25 mg/kg administered intraperitoneally at 5 h. It is filed as functional, Heart. The conditions noted are these: route intraperitoneal. In a few lines: as §2
The species entered for test [17] is Homo sapiens. The experiment in a line: In vitro inhibition of platelet aggregation induced by […] (PRP incubated for 5 minutes at 37 degree C) at 5 e-6 M;No significance. It is filed as functional.
Test [18] is filed under the species Homo sapiens. The test can be described thus: In vitro inhibition of platelet aggregation induced by AA (PRP incubated for 60 minutes at 37 degree C) at 10e-5 M;No significance. Type of test: functional. In a few lines:
as §3

Test [19] is filed under the species Homo sapiens. The test can be described thus: In vitro inhibition of platelet aggregation induced by DD (PRP incubated for 5 minutes at 37 degree C) at 10e-5 M;No significance. It is filed as functional. The gist of the method:
as §3

Test [20] deals with Rattus norvegicus. The experiment in a line: Antihypertensive activity in spontaneously hypertensive rats (SHR) measured by percentage fall in cardiac rhythm (CR) at 25 mg/kg administered intraperitoneally at 24 h. As to conditions: route intraperitoneal. Type of test: functional, Heart. The gist of the method:
as §1

As to `CCOc1ccc2[nH]c3c(O)nncc3c2c1`, the inhibition result with Rattus norvegicus [1] was “No significant values”; in the test listed under Homo sapiens [2], “no significance”; in the test listed under Homo sapiens [5] it was “No significant values”; in the test filed under Homo sapiens [9], “No significant values”. For the same compound, the “Decrease in AP” value in the test with Rattus norvegicus [3], with Rattus norvegicus [6] and with Rattus norvegicus [10] was “No significant values” throughout. The “Decrease in CR” value in the test on Rattus norvegicus [4] was 6%; with Rattus norvegicus [7] it was “No significant values”; with Rattus norvegicus [11], “No significant values”; in the test with Rattus norvegicus [12], “No significant values”. Further, in the test listed under Homo sapiens [8], the inhibition at 10 µM is 100%.

With `Oc1ccc2[nH]c3c(O)nncc3c2c1`, the “Decrease in AP” value in the test with Rattus norvegicus [1], with Rattus norvegicus [6] and with Rattus norvegicus [7] was “No significant values” in each case. Also, the inhibition at 10 µM came to 87% in the test filed under Homo sapiens [13] and 100% in the test filed under Homo sapiens [8]. The “Decrease in CR” value with Rattus norvegicus [14] is listed as -11%; with Rattus norvegicus [16], -7%; in the test with Rattus norvegicus [20], -8%. The inhibition entry in the test filed under Homo sapiens [15], in the test filed under Homo sapiens [17], in the test filed under Homo sapiens [18] and in the test listed under Homo sapiens [19] was “No significant values” in each case.
